Here are results for 3 molecules from paper PMC7790458 (Journal of the American Chemical Society, 2020).

A value given as a limit tells only on which side of the number the result lay.

One series concerns E. coli ΔbamBΔtolC. Nature of the series: MIC, CLSI broth microdilution. Type of series: cell-based. The note with it: MH-II broth with dipyridyl.
Series [1] in a line: Cleavage of acc peptide by mouse serum. The note with it: compared with human serum. The class given is in vitro ADME. The gist of the method: (§1)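 Substrate is an N-acetylated peptide with 7-amino-4-carbamoylmethylcoumarin (acc) coupled directly to the P1 residue as an antibiotic surrogate, made by solid-phase synthesis. The substrate is incubated in human or mouse serum, and cleavage is followed as release of free fluorescent amino coumarin.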

The nature of series [2]: Cleavage of acc peptide by human serum. Type of series: in vitro ADME. Particulars: fluorescence (Figure S8). The gist of the method: as §1
The subject of series [3] is periplasmic extract of E. coli K12 MG1655. Nature of the series: acc release from fluorogenic peptides in periplasmic extract. The class given is biochemical. The note with it: HPLC analysis (Figure S9).
For the next series, the system named is S. aureus Newman. The series is described as follows: MIC, CLSI broth microdilution. Type of series: cell-based. The note with it: MH-II broth with dipyridyl.
The next series has as its system E. coli ΔsurA. The series is described as follows: MIC, CLSI broth microdilution. Particulars: MH-II broth with dipyridyl. Type of series: cell-based.

With `CC(=O)NC[C@H]1CN(c2ccc(N3CCN(C(=O)CO)CC3)c(F)c2)C(=O)O1` [eperezolid], the minimal inhibitory concentration (MIC) result against E. coli ΔbamBΔtolC was “susceptible”.
Turning to Ac-WSPKYM-acc [compound 1], the “cleavage by mouse serum” value in series [1] is listed as “cleaved more rapidly”. Further, in series [2], the “half-life of acc release” value lay in the range of 3 to 4 h. Besides, the “substrate consumption at the end of the reaction” value in series [3] was “fully consumed”.
Consider eperezolid-NH2 [compound 5], for which the MIC is 43 µM with S. aureus Newman, above 171 µM with E. coli ΔbamBΔtolC and 43 µM against E. coli ΔsurA.
